The values below come from ChEMBL document CHEMBL1150419, “Structure-activity relationships of a peptide inhibitor of the human FcRn:human IgG interaction” (Bioorg Med Chem, 2008).

In this assay the target is IgG receptor FcRn large subunit p51 (Homo sapiens, UniProt P55899). In words: Inhibition of human IgG binding to soluble human FcRn by ELISA. The essentials: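 Biotinylated soluble human FcRn immobilized on neutravidin plates, incubated with hIgG (3 nM, constant) and peptide at varying concentrations for 2 h at 37 °C. After washing, bound hIgG detected with peroxidase-conjugated hIgG-specific Fab fragments.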
Chain of IgG receptor FcRn large subunit p51 (P55899 whole entry, the tested form may be a part): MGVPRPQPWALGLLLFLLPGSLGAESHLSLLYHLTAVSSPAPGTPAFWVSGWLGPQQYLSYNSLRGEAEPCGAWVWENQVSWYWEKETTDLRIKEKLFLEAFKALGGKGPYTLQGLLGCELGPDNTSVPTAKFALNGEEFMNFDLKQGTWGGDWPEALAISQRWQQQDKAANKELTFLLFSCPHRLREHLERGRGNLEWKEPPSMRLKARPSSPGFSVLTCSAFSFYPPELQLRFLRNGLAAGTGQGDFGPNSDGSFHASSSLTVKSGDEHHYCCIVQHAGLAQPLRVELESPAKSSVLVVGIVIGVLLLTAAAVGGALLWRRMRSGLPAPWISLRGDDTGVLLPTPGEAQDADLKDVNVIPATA
(In general: An ELISA detects its analyte on a solid surface through an enzyme-linked reagent.)
Regarding `CC(C)C[C@H](NC(=O)CNC(=O)CNC(=O)[C@H](Cc1ccccc1)NC(=O)[C@H](Cc1cnc[nH]1)N(C)C(=O)CNC(=O)[C@@H](NC(=O)[C@@H](NC(=O)[C@H](Cc1ccccc1)NC(=O)[C@@H](N)CCCN=C(N)N)C(C)(C)S)[C@@H](C)O)C(=O)N[C@@H](Cc1ccc(O)cc1)C(=O)N1CCC[C@H]1C(=O)N[C@@H](CS)C(=O)O`, the concentration for half-maximal inhibition (IC50) is above 250 µM.
With `CC(C)C[C@H](NC(=O)CNC(=O)CNC(=O)[C@H](Cc1ccccc1)NC(=O)[C@H](Cc1cnc[nH]1)NC(=O)CNC(=O)[C@@H](NC(=O)[C@@H](NC(=O)[C@H](Cc1ccccc1)NC(=O)[C@@H](N)CCCN=C(N)N)C(C)(C)S)[C@@H](C)O)C(=O)N[C@@H](Cc1ccc(O)cc1)C(=O)N1CCC[C@H]1C(=O)N[C@@H](CS)C(=O)O` the figure was 2 µM.
On to `CC[C@H](C)[C@@H](NC(=O)CNC(=O)[C@H](Cc1ccccc1)NC(=O)[C@H](Cc1cnc[nH]1)NC(=O)CNC(=O)[C@@H](NC(=O)[C@@H](NC(=O)[C@H](Cc1ccccc1)NC(=O)[C@H](CCCNC(=N)N)NC(=O)[C@@H](N)CCC(N)=O)C(C)(C)S)[C@@H](C)O)C(=O)N[C@@H](CC(C)C)C(=O)N[C@@H](Cc1ccc(O)cc1)C(=O)N1CCC[C@H]1C(=O)N[C@@H](CS)C(=O)N[C@@H](CC(N)=O)C(=O)NCC(=O)N1CCC[C@H]1C(=O)O`, for which the IC50 worked out at 18 µM.
For the compound `CC(C)C[C@@H](C(=O)N[C@@H](Cc1ccc(O)cc1)C(=O)N1CCC[C@H]1C(=O)N[C@@H](C)C(=O)O)N(C)C(=O)CN(C)C(=O)CNC(=O)[C@H](Cc1ccccc1)NC(=O)[C@H](Cc1cnc[nH]1)NC(=O)CNC(=O)[C@@H](NC(=O)[C@@H](NC(=O)[C@H](Cc1ccccc1)NC(=O)[C@@H](N)CCCNC(=N)N)C(C)C)[C@@H](C)O`, the concentration for half-maximal inhibition (IC50) was found to be 37 µM.
Regarding `CC(C)C[C@H](NC(=O)[C@@H](C)NC(=O)CNC(=O)[C@H](Cc1ccccc1)NC(=O)[C@H](Cc1cnc[nH]1)NC(=O)CNC(=O)[C@@H](NC(=O)[C@H](CS)NC(=O)[C@H](Cc1ccccc1)NC(=O)[C@H](CCCN=C(N)N)NC(=O)[C@@H](N)CCC(N)=O)[C@@H](C)O)C(=O)N[C@@H](Cc1ccc(O)cc1)C(=O)N1CCC[C@H]1C(=O)N[C@@H](CS)C(=O)N[C@@H](CC(N)=O)C(=O)NCC(=O)N1CCC[C@H]1C(=O)O`, the half-inhibitory concentration (IC50) was determined as 57 µM.
With `CC(C)C[C@H](NC(=O)CNC(=O)CNC(=O)[C@H](Cc1ccccc1)NC(=O)[C@H](Cc1cnc[nH]1)NC(=O)CNC(=O)[C@@H](NC(=O)[C@@H](NC(=O)[C@H](Cc1ccccc1)NC(=O)[C@H](CCCNC(=N)N)NC(=O)[C@@H](N)CCC(N)=O)C(C)(C)S)[C@@H](C)O)C(=O)N[C@@H](Cc1ccc(O)cc1)C(=O)N1CCC[C@H]1C(=O)N[C@@H](CCS)C(=O)N[C@@H](CC(N)=O)C(=O)NCC(=O)N1CCC[C@H]1C(=O)O` the figure was 2 µM; with `CC(C)C[C@H](NC(=O)CNC(=O)CNC(=O)[C@H](Cc1ccccc1)NC(=O)[C@H](Cc1cnc[nH]1)NC(=O)CNC(=O)[C@@H](NC(=O)[C@@H](NC(=O)[C@H](Cc1ccccc1)NC(=O)[C@H](CCCN=C(N)N)NC(=O)[C@@H](N)CCC(N)=O)C(C)(C)S)[C@@H](C)O)C(=O)N[C@@H](Cc1ccc(F)cc1)C(=O)N1CCC[C@H]1C(=O)N[C@@H](CS)C(=O)N[C@@H](CC(N)=O)C(=O)NCC(=O)N1CCC[C@H]1C(=O)O`, 26 µM; with `CC(C)C[C@H](NC(=O)CNC(=O)[C@@H](Cc1cnc[nH]1)NC(=O)[C@H](Cc1ccccc1)NC(=O)[C@H](Cc1cnc[nH]1)NC(=O)CNC(=O)[C@@H](NC(=O)[C@@H](NC(=O)[C@H](Cc1ccccc1)NC(=O)[C@H](CCCNC(=N)N)NC(=O)[C@@H](N)CCC(N)=O)C(C)(C)S)[C@@H](C)O)C(=O)N[C@@H](Cc1ccc(O)cc1)C(=O)N1CCC[C@H]1C(=O)N[C@@H](CS)C(=O)N[C@@H](CC(N)=O)C(=O)NCC(=O)N1CCC[C@H]1C(=O)O`, 3.6 µM.
On to `CC(C)C[C@@H](C(=O)N[C@@H](Cc1ccc(O)cc1)C(=O)N1CCC[C@H]1C(=O)N[C@@H](CS)C(=O)O)N(C)C(=O)CN(C)C(=O)CNC(=O)[C@H](Cc1ccccc1)NC(=O)[C@H](Cc1c[nH]nn1)NC(=O)CNC(=O)[C@@H](NC(=O)[C@@H](NC(=O)[C@H](Cc1ccccc1)NC(=O)[C@@H](N)CCCNC(=N)N)C(C)(C)S)[C@@H](C)O`, for which the IC50 is 5.7 µM.
As for `CC(C)C[C@H](NC(=O)[C@H]1CCCN1C(=O)[C@@H](C)NC(=O)[C@H](Cc1ccccc1)NC(=O)[C@H](Cc1cnc[nH]1)NC(=O)CNC(=O)[C@@H](NC(=O)[C@@H](NC(=O)[C@H](Cc1ccccc1)NC(=O)[C@H](CCCN=C(N)N)NC(=O)[C@@H](N)CCC(N)=O)C(C)(C)S)[C@@H](C)O)C(=O)N[C@@H](Cc1ccc(O)cc1)C(=O)N1CCC[C@H]1C(=O)N[C@@H](CS)C(=O)N[C@@H](CC(N)=O)C(=O)NCC(=O)N1CCC[C@H]1C(=O)O`, the IC50 turned out to be 3.7 µM.
With `CC(C)C[C@H](NC(=O)CN(C)C(=O)CNC(=O)[C@H](Cc1ccccc1)NC(=O)[C@H](Cc1cnc[nH]1)NC(=O)CNC(=O)[C@@H](NC(=O)[C@@H](NC(=O)[C@H](Cc1ccccc1)NC(=O)[C@H](CCCN=C(N)N)NC(=O)[C@@H](N)CCC(N)=O)C(C)(C)S)[C@@H](C)O)C(=O)N[C@@H](Cc1ccc(O)cc1)C(=O)N1CCC[C@H]1C(=O)N[C@@H](CS)C(=O)N[C@@H](CC(N)=O)C(=O)NCC(=O)N1CCC[C@H]1C(=O)O` the figure was 0.9 µM.
With `CC(C)C[C@@H](C(=O)N[C@@H](Cc1ccc(O)cc1)C(=O)N1CCC[C@H]1C(=O)N[C@@H](CS)C(N)=O)N(C)C(=O)CN(C)C(=O)CNC(=O)[C@H](Cc1ccccc1)NC(=O)[C@H](Cc1csc[n+]1C)NC(=O)CNC(=O)[C@@H](NC(=O)[C@@H](NC(=O)[C@H](Cc1ccccc1)NC(=O)[C@@H](N)CCCN=C(N)N)C(C)(C)S)[C@@H](C)O` the figure was 2.4 µM; with `CC(C)C[C@H](NC(=O)CNC(=O)CNC(=O)[C@H](Cc1ccccc1)NC(=O)[C@H](Cc1cnc[nH]1)NC(=O)CNC(=O)[C@@H](NC(=O)[C@H](NC(=O)[C@@H](Cc1ccccc1)NC(=O)[C@H](CCCN=C(N)N)NC(=O)[C@@H](N)CCC(N)=O)C(C)(C)S)[C@@H](C)O)C(=O)N[C@@H](Cc1ccc(O)cc1)C(=O)N1CCC[C@H]1C(=O)N[C@H](CS)C(=O)N[C@@H](CC(N)=O)C(=O)NCC(=O)N1CCC[C@H]1C(=O)O`, 11.4 µM; with `CC(C)C[C@H](NC(=O)[C@H]1CCCN1C(=O)CNC(=O)[C@H](Cc1ccccc1)NC(=O)[C@H](Cc1cnc[nH]1)NC(=O)CNC(=O)[C@@H](NC(=O)[C@@H](NC(=O)[C@H](Cc1ccccc1)NC(=O)[C@H](CCCNC(=N)N)NC(=O)[C@@H](N)CCC(N)=O)C(C)(C)S)[C@@H](C)O)C(=O)N[C@@H](Cc1ccc(O)cc1)C(=O)N1CCC[C@H]1C(=O)N[C@@H](CS)C(=O)N[C@@H](CC(N)=O)C(=O)NCC(=O)N1CCC[C@H]1C(=O)O`, 1.4 µM.
On to `CC(C)C[C@H](NC(=O)CN1CCC[C@@H](NC(=O)[C@H](Cc2ccccc2)NC(=O)[C@H](Cc2cnc[nH]2)NC(=O)CNC(=O)[C@@H](NC(=O)[C@@H](NC(=O)[C@H](Cc2ccccc2)NC(=O)[C@@H](N)CCCN=C(N)N)C(C)C)[C@@H](C)O)C1=O)C(=O)N[C@@H](Cc1ccc(O)cc1)C(=O)N1CCC[C@H]1C(=O)N[C@@H](C)C(=O)O`, for which the IC50 came out at 38 µM.
With `CC(C)C[C@H](NC(=O)CNC(=O)[C@H]1CCCN1C(=O)[C@H](Cc1ccccc1)NC(=O)[C@H](Cc1cnc[nH]1)NC(=O)CNC(=O)[C@@H](NC(=O)[C@@H](NC(=O)[C@H](Cc1ccccc1)NC(=O)[C@H](CCCN=C(N)N)NC(=O)[C@@H](N)CCC(N)=O)C(C)(C)S)[C@@H](C)O)C(=O)N[C@@H](Cc1ccc(O)cc1)C(=O)N1CCC[C@H]1C(=O)N[C@@H](CS)C(=O)N[C@@H](CC(N)=O)C(=O)NCC(=O)N1CCC[C@H]1C(=O)O` the figure was 5 µM; with `CC(C)C[C@H](NC(=O)[C@H]1CCCN1C(=O)[C@H]1CCCN1C(=O)[C@H](Cc1ccccc1)NC(=O)[C@H](Cc1cnc[nH]1)NC(=O)CNC(=O)[C@@H](NC(=O)[C@@H](NC(=O)[C@H](Cc1ccccc1)NC(=O)[C@H](CCCNC(=N)N)NC(=O)[C@@H](N)CCC(N)=O)C(C)(C)S)[C@@H](C)O)C(=O)N[C@@H](Cc1ccc(O)cc1)C(=O)N1CCC[C@H]1C(=O)N[C@@H](CS)C(=O)N[C@@H](CC(N)=O)C(=O)NCC(=O)N1CCC[C@H]1C(=O)O`, 21 µM; with `CC(C)C[C@H](NC(=O)CNC(=O)[C@@H](CCCN=C(N)N)NC(=O)[C@H](Cc1ccccc1)NC(=O)[C@H](Cc1cnc[nH]1)NC(=O)CNC(=O)[C@@H](NC(=O)[C@@H](NC(=O)[C@H](Cc1ccccc1)NC(=O)[C@H](CCCN=C(N)N)NC(=O)[C@@H](N)CCC(N)=O)C(C)(C)S)[C@@H](C)O)C(=O)N[C@@H](Cc1ccc(O)cc1)C(=O)N1CCC[C@H]1C(=O)N[C@@H](CS)C(=O)N[C@@H](CC(N)=O)C(=O)NCC(=O)N1CCC[C@H]1C(=O)O`, 4.1 µM.
With `CC(C)C[C@H](NC(=O)[C@@H](C)NC(=O)[C@@H](Cc1ccccc1)NC(=O)[C@H](Cc1ccccc1)NC(=O)[C@H](Cc1cnc[nH]1)NC(=O)CNC(=O)[C@@H](NC(=O)[C@@H](NC(=O)[C@H](Cc1ccccc1)NC(=O)[C@H](CCCNC(=N)N)NC(=O)[C@@H](N)CCC(N)=O)C(C)(C)S)[C@@H](C)O)C(=O)N[C@@H](Cc1ccc(O)cc1)C(=O)N1CCC[C@H]1C(=O)N[C@@H](CS)C(=O)N[C@@H](CC(N)=O)C(=O)NCC(=O)N1CCC[C@H]1C(=O)O` the figure was 4.3 µM; with `CC(C)C[C@H](NC(=O)CNC(=O)CNC(=O)[C@H](Cc1ccccn1)NC(=O)[C@H](Cc1cnc[nH]1)NC(=O)CNC(=O)[C@@H](NC(=O)[C@@H](NC(=O)[C@H](Cc1ccccc1)NC(=O)[C@H](CCCNC(=N)N)NC(=O)[C@@H](N)CCC(N)=O)C(C)(C)S)[C@@H](C)O)C(=O)N[C@@H](Cc1ccc(O)cc1)C(=O)N1CCC[C@H]1C(=O)N[C@@H](CS)C(=O)N[C@@H](CC(N)=O)C(=O)NCC(=O)N1CCC[C@H]1C(=O)O`, 90 µM; with `CC(C)C[C@H](NC(=O)CNC(=O)CNC(=O)[C@H](Cc1c[nH]c2ccccc12)NC(=O)[C@H](Cc1cnc[nH]1)NC(=O)CNC(=O)[C@@H](NC(=O)[C@@H](NC(=O)[C@H](Cc1ccccc1)NC(=O)[C@H](CCCN=C(N)N)NC(=O)[C@@H](N)CCC(N)=O)C(C)(C)S)[C@@H](C)O)C(=O)N[C@@H](Cc1ccc(O)cc1)C(=O)N1CCC[C@H]1C(=O)N[C@@H](CS)C(=O)N[C@@H](CC(N)=O)C(=O)NCC(=O)N1CCC[C@H]1C(=O)O`, 26 µM.

What is called IC50 is the concentration that inhibits the measured activity by half.
